From ChEMBL document CHEMBL1833917, “Antimalarial activity of physalins B, D, F, and G” (J Nat Prod, 2011) come the findings set out here.

What is called pIC50 is the negative decadic logarithm of the IC50, by convention in mol/L.

pIC50: −log10 of the molar value. The source made the active and inactive calls. The rule behind the calls is not given here.

For series [1], the system named is Plasmodium berghei. Kind of series: Antimalarial activity against Plasmodium berghei NK65 infected in mouse assessed as reduction of parasitemia level at 50 mg/kg, ip qd for 4 days by optical microscopy analysis. In kind it is functional, organism-based. More on the design: dose 50 mg/kg. Summed up: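 Male SPF Swiss mice, 5 weeks old, infected with P. berghei NK65 (line kept by weekly ip blood passage of 10^6 infected RBC). Groups of five were dosed ip daily for 4 days from the first day of infection, in 200 μL saline plus 10% DMSO. Chloroquine 50 mg/kg and vehicle served as controls. Parasitemia was counted by microscopy on methanol-fixed, fast-panoptic-stained blood smears on days 4–8. Reduction was calculated versus vehicle. Two replicate experiments were run.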

A short description of series [2]: Selectivity index, ratio of LC50 for mouse splenocytes to IC50 for chloroquine-resistant and mefloquine-sensitive Plasmodium falciparum W2. Summed up: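 SI = splenocyte LC50 (3H-thymidine assay) divided by W2 P. falciparum IC50 (3H-hypoxanthine assay), each from three independent experiments.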
Series [3] in a line: Cytotoxicity against BALB/c mouse splenocytes assessed as [3H]thymidine incorporation after 24 hrs by beta counting. Format: cell-based, Splenocyte. Particulars: read-out: LC50. The procedure, abridged:
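BALB/c splenocytes, 6 × 10^5 cells/well, in DMEM + 10% FCS + 50 μg/mL gentamycin. Compounds were tested at five concentrations in triplicate. 3H-thymidine (1 μCi/well) was added, followed by 24 h at 37 °C, 5% CO2, then β-counting. Cytotoxicity was taken relative to untreated cultures and LC50 derived. Means ± SD of three experiments.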

A further series relates to Plasmodium falciparum. Kind of series: Antimalarial activity against chloroquine-resistant and mefloquine-sensitive Plasmodium falciparum W2 infected in human O-positive erythrocytes assessed as inhibition of parasite growth by [3H]hypoxanthine incorporation assay. Format: functional, organism-based. Summed up:
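Compounds were tested at several concentrations, diluted in 4% DMSO/RPMI without hypoxanthine, with mefloquine as control. Growth was measured by 3H-hypoxanthine uptake versus untreated wells. Triplicate, means ± SD of three independent experiments.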

For series [4], the system named is Plasmodium berghei. The experiment in a line: Antimalarial activity against Plasmodium berghei NK65 infected in mouse assessed as reduction of parasitemia level at 50 to 100 mg/kg, ip qd for 4 days by optical microscopy analysis. Format: functional, organism-based. Summed up: (§1)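 Male Swiss mice (5-week-old, SPF), groups of five, infected with P. berghei NK65 (line kept by weekly ip blood passage of 10^6 infected RBC). Dosing ip, 200 μL, daily for four consecutive days from the first day of infection, in saline + 10% DMSO. Comparators were chloroquine 50 mg/kg and 10% DMSO/saline mock. Survival was monitored to day 24.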

The subject of series [5] is Plasmodium berghei. The experiment in a line: Antimalarial activity against Plasmodium berghei NK65 infected in mouse assessed as reduction of host mortality at 50 to 100 mg/kg, ip qd for 4 days measured on day 7. In kind it is functional, organism-based. The procedure, abridged:
as §1

Series [6] concerns Plasmodium berghei. The experiment in a line: Antimalarial activity against Plasmodium berghei NK65 infected in mouse assessed as reduction of parasitemia level at 50 to 100 mg/kg, ip qd for 4 days measured on day 8 postinfection by optical microscopy analysis. Format: functional. More on the design: scale not given: the % may be the effect or the level left. Particulars: dose mg/kg 50-100; route intraperitoneal. The procedure, abridged: as §1

In series [7] the test system is Plasmodium berghei. Kind of series: Antimalarial activity against Plasmodium berghei NK65 infected in mouse assessed as reduction of host mortality at 100 mg/kg, ip qd for 4 days measured on day 24 postinfection. In kind it is functional. More on the design: scale not given: the % may be the effect or the level left. Particulars: route intraperitoneal. Summed up: as §1

For the compound `CCN(CC)CCCC(C)Nc1ccnc2cc(Cl)ccc12` (centres undefined), in the series with Plasmodium berghei [1], the result was Active.

Consider `C[C@]12C(=O)C=CCC1=CC[C@@H]1[C@@H]2CC[C@]2(O)C(=O)O[C@@]3(C)[C@H]4C[C@]5(C)[C@@H](CO[C@@]16O[C@@]32[C@H]5C6=O)C(=O)O4` [PHYSALIN B], for which the “Ratio LC50/IC50” value in series [2] stood at 12.3. Besides, in series [3], the CC50 at 24 h came out at 33.9 µM. Besides, the pIC50 in the series with Plasmodium falciparum is 5.55.

Take `C[C@]12C(=O)C=CC=C1[C@@H](O)C[C@@H]1[C@@H]2CC[C@@]2(O)C(=O)O[C@@]3(C)[C@H]4C[C@]5(C)[C@@H](CO[C@@]16O[C@]23[C@H]5C6=O)C(=O)O4` [PHYSALIN G]: the “Ratio LC50/IC50” value in series [2] was 5.6. Also, in series [3], the CC50 at 24 h is 37.5 µM. Besides, the negative-log IC50 (pIC50) in the series on Plasmodium falciparum was 5.17.

Take `C[C@@]12C[C@H]3OC(=O)[C@@H]1CO[C@]14O[C@]5([C@H]2C1=O)[C@@](O)(CC[C@H]1[C@H]4C[C@H]2O[C@]24CC=CC(=O)[C@]14C)C(=O)O[C@@]35C` [PHYSALIN F]: the “Ratio LC50/IC50” value in series [2] is recorded as 5.94. In addition, the CC50 at 24 h in series [3] was 13.3 µM. Besides, the result in the series with Plasmodium berghei [4] was inactive. The negative logarithm of the IC50 (pIC50) in the series with Plasmodium falciparum is 5.66. In addition, in the series with Plasmodium berghei [5], the outcome was Active.

Consider `OC(c1cc(C(F)(F)F)nc2c(C(F)(F)F)cccc12)C1CCCCN1` (centres undefined) [MEFLOQUINE], for which the “Ratio LC50/IC50” value in series [2] is given as 238. In addition, the CC50 at 24 h in series [3] worked out at 9.5 µM.

For the compound `C[C@@]12C[C@H]3OC(=O)[C@@H]1CO[C@@]14O[C@]5([C@H]2C1=O)[C@@](O)(CC[C@H]1[C@H]4C[C@@H](O)[C@@]2(O)CC=CC(=O)[C@]12C)C(=O)O[C@@]35C` [PHYSALIN D], in series [2], the “Ratio LC50/IC50” value worked out at 10.4. For the same compound, in series [3], the CC50 at 24 h came out at 570 µM. Further, the results for the Activity in the series on Plasmodium berghei [6] and in the series with Plasmodium berghei [7] were 65% and 25%, respectively. Further, in the series on Plasmodium falciparum, the negative logarithm of the IC50 (pIC50) is 4.26.
